DNMT1 block – DNMT1 (human) enzyme inhibition | DNMT1 molecular beacon, Hinp1I cleavage, fluorescence | P26358 | inhibition (reported as % activation of signal), % at 10 µM | 360,000 compounds, 0.83% hits; in the data active means inhibition above about 50%
F508del corr – CFTR F508del correction in bronchial cells; AID 720511; activity (quench increase), % at 7.58 µM; 350,000 compounds, 0.36% hits; CFBE cells, YFP halide quenching; stimulated with forskolin plus potentiator P3; % fluorescence drop versus neutral controls;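 active means mean added fluorescence quench of at least 8% versus neutral control, with both replicates also reaching 8%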;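 further: cells transiently co-express mutant CFTR-F508del with the halide-sensitive YFP; corrector assay measuring rescue of mutant channel to the surface after 24 h compound exposure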
Scp1 inh – Scp-1 (human) phosphatase inhibition | Q9GZU7 | Recombinant Scp1, phosphopeptide, malachite green phosphate absorbance | inhibition, % at 20 µM | 340,000 compounds, 0.88% hits | AID 493091;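 active means inhibition above about 50% at 20 µM, limit read from the data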
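Material: truncated SCP-1 phosphatase (76-261aa) / Buffer or medium: 50 mM Tris acetate pH 5.5, 0.005% Tween-20, 10 mM MgCl2 / Compound dosing: one concentration, 20 µM, with 1.0% DMSO / Incubation: 45 min room-temperature reaction, 5 min colour, 30 min stabiliser / Detection: colorimetric free-phosphate detection, absorbance 630 nm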
STEP block – blocks human striatal-enriched tyrosine phosphatase. AID 588621. 360,000 compounds, 0.25% hits. recombinant STEP, OMFP fluorogenic substrate, fluorescence. inhibition, % at 20 µM;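 active means inhibition at 20 µM, scaled per plate between control wells, above about 37%, limit read from the data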
Target sequence (P54829 whole entry, looked up): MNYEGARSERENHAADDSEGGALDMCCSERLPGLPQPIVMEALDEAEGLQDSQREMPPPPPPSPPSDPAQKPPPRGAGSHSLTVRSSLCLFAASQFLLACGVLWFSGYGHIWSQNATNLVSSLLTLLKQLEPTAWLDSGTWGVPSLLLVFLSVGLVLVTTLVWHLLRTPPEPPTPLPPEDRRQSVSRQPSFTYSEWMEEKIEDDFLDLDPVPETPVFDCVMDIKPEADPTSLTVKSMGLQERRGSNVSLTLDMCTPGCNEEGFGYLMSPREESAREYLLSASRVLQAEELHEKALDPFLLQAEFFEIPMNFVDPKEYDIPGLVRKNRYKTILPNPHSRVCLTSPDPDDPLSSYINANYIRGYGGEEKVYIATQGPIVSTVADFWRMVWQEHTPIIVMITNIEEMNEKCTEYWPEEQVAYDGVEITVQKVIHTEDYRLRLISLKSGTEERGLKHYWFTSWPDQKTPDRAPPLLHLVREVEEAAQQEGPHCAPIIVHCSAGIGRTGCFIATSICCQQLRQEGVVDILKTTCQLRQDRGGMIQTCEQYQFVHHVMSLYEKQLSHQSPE
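Also added – OMFP at 25 µM · Test system – STEP tyrosine phosphatase · Technique – FITC-channel fluorescence of OMFP product · Schedule – 20 min at room temperature, dark · Evaluation – control-normalized % inhibition with plate pattern correction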
LMPTP inh – blocks human LMPTP phosphatase | P24666 | recombinant LMPTP-A, OMFP fluorogenic substrate, fluorescence intensity | inhibition, % at 20 µM | 360,000 compounds, 0.22% hits | AID 651560;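 active means compounds that cut the enzyme signal by at least half of the control window in the single-dose screen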
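Test system: LMPTP-A phosphatase enzyme. Amount: LMPTP-A at 0.625 nM final in the reaction. Reagent: OMFP substrate, 400 µM final. Times: 50 min at room temperature. Signal: endpoint fluorescence intensity from OMFP dephosphorylation. Read-out basis: % inhibition. Benchmarks: no-enzyme and uninhibited controls.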
SUMO1 PPI mod – modulators of human SUMO1-mediated protein-protein interactions; P63165; SUMO1 binding to a labelled peptide, TR-FRET, 1 h; inhibition, % at 20 µM; 360,000 compounds, 0.33% hits; AID 602429; in the data active means inhibition above about 37%
Target sequence (P63165 whole entry, looked up): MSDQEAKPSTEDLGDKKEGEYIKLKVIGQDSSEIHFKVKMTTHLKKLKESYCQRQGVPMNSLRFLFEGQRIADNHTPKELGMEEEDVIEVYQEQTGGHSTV
DNMT1 confirm – DNMT1 inhibition confirmation, single concentration; shares compounds with DNMT1 block; DNMT1 molecular beacon HinP1I cleavage, fluorescence; inhibition, % at 10 µM; 2,300 compounds, 8% hits;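 active means average inhibition of at least 30% in the single-concentration confirmation test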
DNMT1 interf – counter-screen for DNMT1 inhibitors: spectral interference. shares compounds with DNMT1 block. activation (fluorescence interference), % at 10 µM. 2,300 compounds, 1% hits. DNMT1 molecular beacon spectral interference counterscreen, fluorescence 485/520;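 active means activation of at least 30% at 10 µM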;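 further: DNMT1 catalytic domain with a HinP1I cleavage step and a FAM/dabcyl DNA beacon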
A number is an active result; 0 = inactive; - = no result shown. Only some compounds are listed: those with a hit (about 1.6% of all), similar ones and a draw of the others.

SMILES	DNMT1 block	F508del corr	Scp1 inh	STEP block	LMPTP inh	SUMO1 PPI mod	DNMT1 confirm	DNMT1 interf
CO[C@H]1CN(C)C(=O)c2cc(NS(=O)(=O)c3cn(C)cn3)ccc2OC[C@@H](C)N(C)C[C@H]1C	-	0	-	-	-	-	-	-
O=C1/C(=C/c2ccco2)SC(=S)N1CC1CCCO1 (stereo not drawn)	71.2	0	63.2	47.0	0	0	0	0
COc1ccccc1NC(=O)c1cc(=O)[nH]c2ccccc12	0	0	0	0	0	0	-	-
C[C@H](CO)N1C[C@H](C)[C@@H](CN(C)C(=O)c2cccnc2)Oc2cc(C#CC3CC3)ccc2S1(=O)=O	-	0	-	-	-	-	-	-
COc1ccccc1CN1C[C@@H](C)[C@@H](OC)CN(C)C(=O)c2ccc(NC(C)=O)cc2OC[C@H]1C	-	0	-	-	-	-	-	-
COc1cccc(NC(=O)N2CC3(C2)[C@@H](c2ccccc2)[C@@H](CO)N3C(=O)C2CCC2)c1	-	0	-	-	-	-	-	-
CC(C)C(=O)NN(C(=O)c1ccccc1)c1ccccc1	0	0	0	0	0	0	-	-
CC1CCCN(CCCNC(=O)C2CCC(CNS(=O)(=O)c3cccc4nsnc34)CC2)C1 (stereo not drawn)	50.4	-	0	0	0	0	0	0
O=C(C[C@H]1CC[C@H]2[C@@H](COC[C@H](O)CN2Cc2nccs2)O1)NCc1ccc(Cl)cc1	-	0	-	-	-	-	-	-
CCN(C(=O)C(C)N1C(=O)/C(=C/c2ccco2)SC1=S)C1CCS(=O)(=O)C1 (stereo not drawn)	63.4	0	0	0	0	0	0	0
C[C@H]1CN([C@@H](C)CO)C(=O)c2cc(C#CC3(O)CCCC3)cnc2O[C@@H]1CN(C)C(=O)Nc1ccc2c(c1)OCO2	-	0	-	-	-	-	-	-
CCC(=O)Nc1c(C#N)c2nc3ccccc3nc2n1C1CCCCC1	93.8	-	0	0	0	71.8	0	0
N#Cc1ccccc1/C=N/Nc1nc(-c2ccccc2)c2cc(Cl)ccc2n1	65.8	-	0	0	0	0	0	0
COc1ccc(-c2ccc3sc4ccccc4c(=O)c3c2)cn1	55.8	0	0	0	0	0	0	0
O=C(COc1ccc(Cl)cc1)Nc1ccc2oc(-c3ccncc3)nc2c1	0	-	0	0	0	0	-	-
CCCC#Cc1ccc([C@H]2[C@@H](CO)N3C(=O)CN(C(=O)c4ccccc4)C[C@@H]23)cc1	-	0	-	-	-	-	-	-
CC=Cc1ccc2n(c1=O)C[C@@H]1[C@@H](CO)[C@H](C(=O)NCCC)[C@H]2N1C(=O)c1ccncc1 (mixture of isomers)	-	0	-	-	-	-	-	-
C[C@H]1CN([C@@H](C)CO)C(=O)c2cccc(NC(=O)c3ccncc3)c2O[C@@H]1CN(C)C(=O)Nc1ccccc1	-	0	-	-	-	-	-	-
O=Cc1cccc(OCc2cn(CC(=O)c3ccc(O)cc3)nn2)c1	58	0	-	0	0	0	0	0
Cc1noc(C)c1S(=O)(=O)Nc1ccc2c(c1)C(=O)N([C@@H](C)CO)C[C@H](C)[C@H](CN(C)C(=O)NC(C)C)O2	-	0	-	-	-	-	-	-
C[C@H](NC(=O)c1ccco1)C(=O)Nc1nc(-c2ccccn2)cs1	77	0	0	0	0	0	0	0
O=C(C1CCC1)N1CC2(C1)[C@@H](c1ccccc1)[C@H](CO)N2C(=O)c1ccccn1	-	0	-	-	-	-	-	-
CN1CCN(C(=O)CN(c2ccccc2)S(=O)(=O)N(C)C)CC1	-	0	0	-	-	-	-	-
NC1=NC[C@@H](Cc2ccc(O)cc2)N1CCC12CC3CC(CC(C3)C1)C2	57.6	0	0	0	0	0	0	0
O=[N+]([O-])c1ccc(NN=Cc2cccc([N+](=O)[O-])c2)cc1	72.4	0	0	0	0	0	0	0
SMILES	DNMT1 block	F508del corr	Scp1 inh	STEP block	LMPTP inh	SUMO1 PPI mod	DNMT1 confirm	DNMT1 interf
CCCC(=O)Nc1ccc2c(c1)C(=O)N(C)C[C@H](OC)[C@@H](C)CN(CCC(F)(F)F)[C@@H](C)CO2	-	0	-	-	-	-	-	-
N#Cc1ccccc1OCC(=O)OCC(=O)N1CCCC1	0	0	0	0	0	0	-	-
O=C(Nc1ccc(C(=O)N2CCN(c3ccccn3)CC2)cc1)c1ccc(Br)o1	0	0	0	0	0	0	-	-
Cc1c(C)c2cc(Cl)c(OCC(=O)Nc3ccccn3)cc2oc1=O	65	0	-	0	0	71	0	0
COCC(=O)NC[C@@H]1N[C@@H](CO)[C@H]1c1ccc(-c2ccccc2F)cc1	-	0	-	-	-	-	-	-
COc1ccc(C2=NN(c3nc(-c4ccccc4)c(CC(=O)O)s3)C(c3ccco3)C2)cc1 (stereo not drawn)	56.4	-	0	0	0	0	0	0
Cc1ccc(S(=O)(=O)/N=C2/NC(=O)/C(=C\c3ccco3)S2)cc1	0	-	0	0	0	0	-	-
COc1ccc(-c2ccc(C#N)c(SCC(=O)Nc3sc4c(c3C#N)CCC4)n2)cc1OC	60.6	-	0	0	0	0	0	0
CCOc1ccc(Cl)cc1-c1cc(C(=O)NC2CCCCC2)[nH]n1	74.3	0	-	0	0	0	0	0
Cc1c(NS(=O)(=O)c2cccc(C(=O)NCc3ccco3)c2)c(=O)n(-c2ccccc2)n1C	78.0	0	0	0	0	0	0	0
Cc1noc(C)c1CCC(=O)N1CCCC(N2CCN(c3ccc(F)cc3)CC2)C1 (stereo not drawn)	86.0	0	0	0	0	0	0	0
O=C(COc1ccc(Cl)cc1Cl)Nc1ccc(C(=O)Nc2ccccc2C(=O)O)cc1	83.7	0	0	0	0	40.5	0	0
CCn1c2ccccc2c2cc(CN3CCN(S(=O)(=O)Cc4ccccc4)CC3)ccc21	60.4	-	0	0	0	0	0	0
CO[C@H]1CN(C)C(=O)c2cc(NC(=O)C3CC3)ccc2OC[C@H](C)N(C(=O)c2cccnc2)C[C@H]1C	-	0	-	-	-	-	-	-
NC1=NC(=O)/C(=C/c2ccccc2OS(=O)(=O)c2ccccc2)S1	0	-	0	0	0	0	-	-
Cc1nc(-c2cc(C#N)c(=O)[nH]c2C)cs1	0	0	0	0	0	0	-	-
COc1cc(OC)c2ccc(=O)oc2c1C(CCN1CCOCC1)c1ccc2c(c1)OCO2 (stereo not drawn)	61	0	0	0	0	0	0	0
Cc1ccc(S(=O)(=O)Nc2ccc3c(c2)C(=O)N([C@H](C)CO)C[C@H](C)[C@@H](CN(C)Cc2ccc(C(F)(F)F)cc2)OCCCC[C@H](C)O3)cc1	-	0	-	-	-	-	-	-
